Screening results deposited in PubChem by The Scripps Research Institute Molecular Screening Center.
TAAR1 antag: human TAAR1 antagonists, primary screen, Fluo-8 calcium fluorescence, CHO RD-HGA16 cells | actives 1.5% (n = 360,000) | inhibition, % at 3 µM | antagonist | Trace amine-associated receptor 1 (Homo sapiens), Q96RJ0;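 active means inhibition above a per-plate cutoff, the mean inhibition of test compounds on that plate plus 3 SD, cut at about 49% in these data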;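 further: 0% = DMSO plus EC80 beta-PEA response and 100% = DMSO alone without agonist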
Target sequence (Q96RJ0 whole entry, looked up): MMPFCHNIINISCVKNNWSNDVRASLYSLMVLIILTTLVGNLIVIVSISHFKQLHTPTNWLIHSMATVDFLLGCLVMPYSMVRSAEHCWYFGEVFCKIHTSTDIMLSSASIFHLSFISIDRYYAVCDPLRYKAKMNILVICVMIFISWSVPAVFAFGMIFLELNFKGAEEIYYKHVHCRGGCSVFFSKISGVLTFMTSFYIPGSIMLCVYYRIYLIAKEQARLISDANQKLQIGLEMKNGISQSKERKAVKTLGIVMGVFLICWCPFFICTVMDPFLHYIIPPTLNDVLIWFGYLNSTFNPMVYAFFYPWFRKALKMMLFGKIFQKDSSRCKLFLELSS
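System: RD-HGA16 CHO cells with stable hTAAR1 and Gα16 | Probe or stimulus: EC80 β-phenethylamine stimulus | Dosing: 3 µM, single point | Times: Dye loading 75 min at 37 °C, then 30 min room temperature | Measured by: Fluo-8 calcium-sensitive fluorescence | Read-out basis: % inhibition of agonist calcium response | Replicates: n of 1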
GPR7 antagonist: GPR7 receptor antagonists, primary screen, cell-based, fluorescence, single concentration. Neuropeptides B/W receptor type 1 (Homo sapiens), P48145. actives 1.1% (n = 290,000). inhibition, % at 4.4 µM. GPR7-expressing cells, fluorescence antagonist assay; in the data active means inhibition above about 16%, passing the limit was not always enough;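 further: cells stimulated with the agonist NPW; 0% = agonist with vehicle and 100% = vehicle without agonist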
OX1R antag-1: antagonists of human orexin 1 receptor (OX1R); Orexin/Hypocretin receptor type 1 (Homo sapiens), O43613; OX1R-expressing cells, FRET antagonist read-out; inhibition, % at 6.6 µM; actives 1.8% (n = 330,000); AID 485270, 2010; in the data active means inhibition mostly above about 38%, no sharp cut-off; inactive means mostly below about 40%;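 further: 0% = agonist challenge alone and 100% = reference antagonist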
Target sequence (O43613 whole entry, looked up): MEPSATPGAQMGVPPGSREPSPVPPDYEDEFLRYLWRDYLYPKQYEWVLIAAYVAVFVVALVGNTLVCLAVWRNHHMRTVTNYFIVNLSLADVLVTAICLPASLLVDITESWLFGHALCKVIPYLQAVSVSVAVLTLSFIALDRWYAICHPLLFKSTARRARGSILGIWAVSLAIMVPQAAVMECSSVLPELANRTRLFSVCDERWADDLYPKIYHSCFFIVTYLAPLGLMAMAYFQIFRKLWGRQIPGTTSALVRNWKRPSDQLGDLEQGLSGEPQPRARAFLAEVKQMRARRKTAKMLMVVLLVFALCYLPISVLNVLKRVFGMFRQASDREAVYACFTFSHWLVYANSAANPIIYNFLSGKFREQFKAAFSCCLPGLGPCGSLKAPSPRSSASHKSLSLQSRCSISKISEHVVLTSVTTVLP
TAAR1 ag: human TAAR1 agonists, primary screen, Fluo-8 calcium fluorescence, CHO RD-HGA16 cells | vehicle wells 0%, saturating PEA agonist 100% | activation, % at 3 µM | actives 0.99% (n = 360,000) | AID 624467, 2012;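 active means activation above the mean activation of all test compounds in the run plus 3 SD, cut at about 38% in these data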
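System: CHO-derived RD-HGA16 cells with stable Gα16 and human TAAR1 / Times: 17-24 h plating, Fluo-8 75 min 37 °C, 30 min RT / Technique: calcium-sensitive Fluo-8 signal, excitation 470-495, emission 515-575 nm / Measure: % activation relative to PEA EC100 response / Benchmarks: DMSO and PEA EC100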
OX1R antag-2: OX1R (HCRTR1) antagonists, primary screen, fluorescence, CHO/OX1R cells, Fluo-8 calcium, orexin A; actives 0.43% (n = 330,000); Orexin/Hypocretin receptor type 1 (Homo sapiens), O43613; inhibition, % at 5 µM; Fluo-8 calcium fluorescence; AID 434989, 2010;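 active means inhibition above its plate's threshold, mean inhibition of all tested compounds on the plate plus 3 SD, cut at about 37% in these data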;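 further: 0% = orexin A challenge wells and 100% = SB-334867-A antagonist wells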
CHO parental Ca: ATP-evoked calcium signal inhibitors, parental CHO, primary screen, counter-screen for OX1R antagonist project, cell-based, fluorescence, Fluo-8 calcium dye. parental CHO-K1, ATP-induced calcium, Fluo-8 fluorescence. inhibition, % at 5.6 µM. actives 0.63% (n = 330,000). AID 463079, 2010;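 active means inhibition above that plate's mean sample inhibition plus 3 SD, cut at about 26% in these data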;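 further: 0% = ATP-challenged DMSO wells and 100% = DMSO wells without ATP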
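Assay system: untransfected parental CHO cell line. Also added: ATP agonist challenge. Dosing: one dose, 5.6 µM nominal. Measured by: Fluo-8 fluorescence. Read-out: % inhibition. Benchmarks: ATP wells versus no-ATP DMSO wells. Repeats: no replicates.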
TAAR1 ag conf: human TAAR1 agonists, retest of hits, confirmation, Fluo-8 calcium fluorescence, CHO RD-HGA16 cells; shares compounds with TAAR1 ag; scaled: DMSO 0%, maximal phenethylamine 100%; activation, % at 3 µM; actives 82% (n = 2,400); AID 651783, 2012;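 active means activation above a cutoff set at the run's mean compound activation plus 3 SD, cut at about 39% in these data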
Ga16 nonsel ag: nonselective calcium mobilization agonists, CHO-Ga16 cells, counter-screen for hTAAR1 agonist project, cell-based, fluorescence, CHO-Ga16 parental line; actives 50% (n = 2,400); shares compounds with TAAR1 ag; AID 651787, 2012; Fluo-8 calcium fluorescence; normalized to maximal ATP response, DMSO zero; activation, % at 3 µM;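 active means activation above the run cutoff, the mean activation over all tested wells plus 3 SD, cut at about 12% in these data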;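 further: 0% = DMSO wells and 100% = maximal ATP response on the peak over basal ratio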
TAAR1 desens: TAAR1 desensitization by agonist hits, confirmation, counter-screen for TAAR1 agonist project, cell-based, fluorescence, tachyphylaxis; inhibition, % at 3 µM; actives 46% (n = 2,400); AID 651951, 2012; shares compounds with TAAR1 ag; CHO RD-HGA16 hTAAR1, Fluo-8 calcium, beta-PEA response inhibition;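 active means inhibition above the run cutoff, the mean inhibition of all test compounds plus 3 SD, cut at about 49% in these data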;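 further: beta-PEA stimulus applied at its EC80; loss of beta-PEA calcium signal after compound pretreatment read as receptor desensitization; 0% = DMSO with beta-PEA at EC80 and 100% = DMSO alone without agonist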
Ga16 antag count: inhibition of ATP-evoked calcium response in CHO-Ga16 cells, counter-screen for TAAR1 agonist project, cell-based, fluorescence; CHO-Ga16 ATP-induced calcium, Fluo-8 fluorescence; actives 39% (n = 2,400); shares compounds with TAAR1 ag; inhibition, % at 3 µM;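 active means inhibition above the plate's mean compound inhibition plus 3 SD, computed per plate, cut at about 22% in these data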;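 further: 0% = EC80 ATP with DMSO and 100% = DMSO wells without ATP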
* = called active by the depositor; x = no result shown. Sampled rows, rich in hits. Any-hit rate of the full collection: about 4.5%.

SMILES	TAAR1 antag	GPR7 antagonist	OX1R antag-1	TAAR1 ag	OX1R antag-2	CHO parental Ca	TAAR1 ag conf	Ga16 nonsel ag	TAAR1 desens	Ga16 antag count
CN1C(=S)N(c2cccnc2)C(=O)/C1=C\c1ccc(N(C)C)cc1	33	8	x	74*	x	x	29	39*	42	50*
CCCCCN=C(C)c1c(O)c2ccccc2oc1=O	16	8	35	58*	-15	-3	58*	2	12	2
COc1ccc(/C=C2\SC(N3CCCCC3)=NC2=O)cc1	-2	22	23	2	-20	-26	x	x	x	x
COc1ccc2noc3c2c1C(=O)c1ccccc1-3	67*	x	100*	150*	51*	51*	74*	63*	75*	61*
CCCN1CCC(NC(=O)Cc2ccccc2C)CC1	-6	-8	7	1	3	5	x	x	x	x
CC(C)CC(N)c1csc(Nc2ccc(C(F)(F)F)cn2)n1 (stereo not drawn)	25	x	x	58*	x	x	54*	22*	31	26*
COc1ccc(S(N)(=O)=O)cc1C(=O)OCC(=O)N1c2ccccc2NC(=O)C1(C)C	0	x	-3	15	9	-4	x	x	x	x
CCNC(=O)NC(=O)C(C)Sc1nc2ccccc2n1CC(C)C (stereo not drawn)	-15	-7	23	1	-37	-33	x	x	x	x
COc1cc2c(cc1N)-c1ccc(N)cc1C2=O	8	x	x	1	x	x	x	x	x	x
CC(C)(C)NC(=O)C(OC(=O)c1ccco1)c1ccc(Cl)cc1 (stereo not drawn)	-4	-18	11	-1	-28	-25	x	x	x	x
COc1ccccc1CNC(=O)CC1C(=O)NCCN1C1Cc2ccccc2C1 (stereo not drawn)	19	3	31	70*	-20	-25	72*	5	3	-2
CCC1=NN2C(=N)/C(=C/c3cc(C)n(Cc4ccccc4)c3C)C(=O)N=C2S1	91*	-12	19	104*	97*	70*	104*	72*	95*	77*
O=C(c1[nH]c(C(F)(F)F)nc1-c1ccccc1)N1CCc2ccccc2C1	11	x	x	81*	x	x	93*	4	56*	1
Cc1cc(C)c(OCCNCc2ccccc2)c(C)c1	0	-6	-9	10	-21	-18	x	x	x	x
O=C(NN1C(=O)C2C(c3ccccc3)C=CC(c3ccccc3)C2C1=O)c1ccccc1 (stereo not drawn)	68*	-10	22	70*	1	-1	13	13*	37	29*
COc1ccccc1NC(=O)N(Cc1cc2cc(OC)c(OC)cc2[nH]c1=O)CC1CCCO1 (stereo not drawn)	12	-10	6	2	-22	-31	x	x	x	x
CCOC(=O)c1sc(N2C(=O)C(O)=C(C(=O)c3ccco3)C2c2ccc([N+](=O)[O-])cc2)nc1C (stereo not drawn)	-29	1	28	3	-26	-17	x	x	x	x
COc1ccc(CCNC(=O)c2cc(C3CC3)nc3c2cnn3C(C)C)cc1OC	9	x	6	7	-32	-22	x	x	x	x
CC(C)CC(C(=O)NCC1CCCO1)N(C(=O)Cn1nnc(-c2ccc(F)cc2)n1)c1cccc(C(F)(F)F)c1 (stereo not drawn)	-12	-6	8	6	-10	-14	x	x	x	x
COc1cc(Cl)c(CN2CCC(CO)(CCOc3ccccc3)CC2)cc1OC	-20	3	4	18	-32	-17	x	x	x	x
Cc1nn(C)c(C(=O)NNC(=S)NCc2ccco2)c1Br	17	-10	10	80*	-10	-7	-1	5	8	1
CC(C)[C@H](NC(=O)c1ccc(Cl)c(Cl)c1)C(=O)N1CCC[C@H]1C(=O)NCCc1ccccc1Cl	80*	x	x	53*	x	x	82*	0	98*	2
CN(CC(=O)Nc1ccccc1Cl)C(=O)CN1C(=O)C2CCCCC2C1=O (stereo not drawn)	-15	x	25	1	-12	-6	x	x	x	x
O=C(Cn1nnc2ccccc21)N/N=C\c1cccs1	20	2	4	45*	-3	-1	82*	4	43	3
CCOC(=O)c1c(NS(=O)(=O)c2cccc(OC)c2)sc2c1CCC2	10	-7	5	55*	-20	-16	64*	54*	42	26*
SMILES	TAAR1 antag	GPR7 antagonist	OX1R antag-1	TAAR1 ag	OX1R antag-2	CHO parental Ca	TAAR1 ag conf	Ga16 nonsel ag	TAAR1 desens	Ga16 antag count
Nc1nc(N)c(N=O)c(Nc2ccc(Cl)c(Cl)c2)n1	10	x	x	109*	x	x	136*	58*	71*	4
CC(=O)Nc1ccc(NC(=O)Nc2ccccc2)cc1	x	1	-8	x	2	5	x	6	x	13
O=C(C[C@@H]1C=C[C@H](NC(=O)Cc2ccccn2)[C@@H](CO)O1)NCCc1ccccc1	x	x	x	x	x	x	x	6	x	8
O=C(NC1CCCCC1)c1ccc(Br)o1	10	-16	17	1	-15	-12	x	x	x	x
Cc1[nH]c2ccc(-c3nnc(SCC(=O)c4ccc(F)cc4)o3)cc2c1C	4	26	10	8	-15	3	x	x	x	x
OCC1COC(c2ccccc2)=N1 (stereo not drawn)	-14	x	x	39*	x	x	6	2	10	12
O=C1COc2ccc(C(=O)COC(=O)c3ccc4ccccc4n3)cc2N1	30	-5	19	4	-8	-6	x	x	x	x
CC1CCCC(NC(=O)CSc2ccc(F)cc2)C1C (stereo not drawn)	5	3	-2	1	-36	1	x	x	x	x
CC1(C)OC(=O)C2=C(C[C@@H](C3CCCCC3)O[C@H]2c2ccccc2)O1	7	x	x	-1	x	x	x	x	x	x
O=C1C(Cl)=C(NCC2CCCO2)C(=O)N1CCc1ccccc1 (stereo not drawn)	13	-6	4	74*	-19	-15	52*	2	9	8
